These results are taken from PubChem BioAssay AID809 (SRMLSC, 2007).

Active and inactive are the calls of the source.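 The calls were made as follows: active = EC50 for reversing nicotinamide-shortened yeast lifespan at or below a set limit; inactive = EC50 above that limit.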

The test relates to S. cerevisiae DeaD BB579, nicotinamide rescue growth, OD615 48 h. The experiment in a line: BB579 yeast growth restoration under nicotinamide – S. cerevisiae, yeast lifespan extension project, dose response (AID 809). In outline: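 Assay system: Saccharomyces cerevisiae DeaD strain BB579, log-phase cells; Medium: CSMM-D glucose restrictive medium; Dosing: compounds from 0.078 to 10 µM final, 0.5% DMSO; Times: 4 h pre-incubation, 48 h exposure at 30 °C; Technique: optical density at 615 nm (absorbance); Evaluation: culture saturation density reflecting mother-cell replicative lifespan.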
On to `O=C1NC(=O)N(CCC2=CCCCC2)C(=O)/C1=C\c1cccs1`, for which the EC50 – broadly, the concentration at which the effect is half-maximal – was 7.01 µM.
As to `COc1ccc(/C=N/NC(=O)c2csc(-n3nc(C)cc3C(F)(F)F)n2)cc1`, the EC50 is > 10 µM (inactive).
Next, `COCCOC(=O)/C(=C/c1ccc(OC(=O)c2ccccc2)cc1)C(C)=O`: 4.96 µM; `CCN(CC)Cc1c(O)c(Cl)cc2c(C)c(C)c(=O)oc12`: > 10 µM (inactive); `O=C(Nc1scc(-c2ccc(F)cc2)c1C(=O)O)c1ccco1`: 3.15 µM.
Next, `CN1C(=O)C(Cl)(Cl)C(=O)c2ccccc21`: > 10 µM (inactive); `CCn1ncc(/C=N/NC(=O)c2ccc3c(c2)OCO3)c1C`: > 10 µM (inactive).
For `CN1C(=O)/C(=C/c2cccn2-c2ccc3ccccc3c2)C(=O)NC1=S`, the EC50 is 5.73 µM.
For the compound `CC(C)Cn1c(=O)c(C(=O)Nc2cnccn2)c(O)c2ccccc21`, the half-maximal effective concentration (EC50) was 9.1 µM.
`Cc1ccnc(SCc2cc(=O)c(OC(=O)c3ccco3)co2)n1`: the EC50 is 8.45 µM.
Next, `O=C(NCc1ccco1)c1cc(C(=O)C2CCCCC2)c[nH]1`: > 10 µM (inactive).
Next, `CC1(C)CC(=O)C2=C(C1)OC1=C(C(=O)CC(C)(C)C1)C2c1ccc(O)cc1O`: > 10 µM (inactive).
Next, `Cc1ccc2[nH]c(=O)c(CN(CCO)Cc3nnnn3CCc3ccccc3)cc2c1`: > 10 µM (inactive).
Turning to `COc1ccc(NC(=O)/C(Cl)=C(/Cl)S(=O)Cc2ccc(C)cc2)cn1` (configuration not stated), the EC50 is > 10 µM (inactive).
In the case of `O=Cc1cccn1-c1sc2c(c1C(=O)O)CCCC2` it was > 10 µM (inactive); in that of `O=C(Nc1scc(-c2cccs2)c1C(=O)O)c1cccs1`, 6.7 µM.
In the case of `O=C(NC(=S)Nc1nc2c(s1)CSc1ccccc1-2)c1ccccc1` it was > 10 µM (inactive).
As for `N#Cc1ccc(-c2ccc(OCC(=O)NCCc3ccccc3)cc2)cc1`, the EC50 was > 10 µM (inactive).
Next, `O=C(O)Cc1ccc(N=Cc2c(O)ccc3ccccc23)cc1`: 3.85 µM; `O=c1cc(-c2c(F)c(F)c(F)c(F)c2F)oc2c(F)c(F)c(F)c(F)c12`: 5.65 µM.
As for `C=C1C(=O)C=C2CN(C(=O)c3ccccc3)[C@@](Cc3ccc(F)cc3)(C(=O)OC)[C@@H]12`, the EC50 is > 10 µM (inactive).
Next, `COc1ccc(CN2C(=O)/C(=C/c3ccncc3)SC2=S)cc1`: 6.07 µM; `O=C(/C(=C/O)N=Nc1ccc(Cl)cc1)c1ccncc1`: 2.64 µM; `CCSc1nnc(NC(=O)CSc2nc(C)cc(C)n2)s1`: > 10 µM (inactive).
In the case of `CCOC(=O)c1ccccc1N1C(=O)CSC1=S` it was > 10 µM (inactive); in that of `CCCCC(c1nnnn1CC1CCCO1)N1CCN(c2nc3ccccc3s2)CC1` (configuration not stated), > 10 µM (inactive).
In the case of `O=[N+]([O-])c1cc(S(=O)(=O)N2CCCCCC2)ccc1F` it was 5.18 µM; in that of `O=C(c1ccccc1)c1nc2ccccc2[nH]c1=O`, > 10 µM (inactive).
For the compound `O=C(CCC1CCCC1)c1c(O)c2ccccc2oc1=O`, the EC50 is > 10 µM (inactive).
In the case of `C=CCn1c(C)cc(C(=O)CSc2nc3ccccc3c(=O)[nH]2)c1C`, the EC50 was > 10 µM (inactive).
Next, `CC(C)OCCCNS(=O)(=O)c1ccc2ccccc2c1`: > 10 µM (inactive).
Next, `O=C1ON=C(c2ccccc2)/C1=C/c1ccc(-c2ccccc2[N+](=O)[O-])o1`: 3.82 µM; `C=CCN(CC=C)S(=O)(=O)c1ccc2nc(NC(=O)C(C)C)sc2c1`: > 10 µM (inactive).
For the compound `CCCCn1c(=O)c(C(=O)Nc2cnccn2)c(O)c2ccccc21`, the EC50 is 3.01 µM.
In the case of `CN(C)c1ccc(S(=O)(=O)c2ccc(Cl)cc2)cc1` it was > 10 µM (inactive).
Next, `COc1cccc(C(=O)Oc2cc(N)n(S(=O)(=O)c3ccc(C)cc3)n2)c1OC`: 9.26 µM; `CCOC(=O)CCCNC(=O)COc1ccccc1C#N`: > 10 µM (inactive).
In the case of `CC(=O)C(C(C)=O)c1c(Cl)c(O)c(O)c2c(C(=O)c3ccccc3)coc12` it was > 10 µM (inactive); in that of `C/C(=N\NC(=O)c1cccc(Cl)c1)C1C(=O)c2ccccc2C1=O`, > 10 µM (inactive).
Regarding `CC(C)(C)OC(=O)[C@H]1[C@H](c2ccc([N+](=O)[O-])cc2)C2(C(=O)c3ccccc3C2=O)C2c3ccccc3C=NN21` (some centres not stated), the EC50 was 8.16 µM.
Next, `Cc1cc(C)c(NC(=O)/C(=C/c2ccccc2)c2ccccc2)c(C)c1`: > 10 µM (inactive).
Turning to `CN1CCN(CC(=O)Nc2ccc(Cl)cc2Cl)CC1`, the EC50 was > 10 µM (inactive).
Next, `CCc1nnc(N2C(=O)c3ccc(Oc4ccc([N+](=O)[O-])cc4)cc3C2=O)s1`: > 10 µM (inactive); `Cc1ccc(C(=O)c2no[n+]([O-])c2C(=O)c2ccc(C)cc2)cc1`: > 10 µM (inactive).
As to `O=C(/C=C/c1ccccc1)C1C(=O)c2ccccc2C1=O`, the EC50 was > 10 µM (inactive).
As for `Cc1cc(C)c(S(=O)(=O)c2ccccc2)c(OC(=O)c2cc(F)c(F)cc2Cl)n1`, the EC50 was 7.24 µM.
As to `O=[N+]([O-])c1cc2oc3c(c2c(C=NCc2ccccc2)c1O)CCCC3`, the EC50 was 2.55 µM.
In the case of `CCCCCn1c(=O)c(C(=O)NCc2ccccn2)c(O)c2ccccc21`, the EC50 was > 10 µM (inactive).
In the case of `CC1=CN2C(=N)/C(=C/c3ccc([N+](=O)[O-])o3)C(=O)N=C2S1` it was 6.69 µM; in that of `O=C1c2ccccc2NC(c2ccc(Cl)cc2Cl)N1O` (configuration not stated), 6.33 µM; in that of `COC(=O)c1cc(OC)c(OC)cc1NC(=S)Nc1cccc(C(C)=O)c1`, > 10 µM (inactive).
In the case of `COc1ccc(-c2noc(CSc3nnc(-c4ccncc4)n3-c3ccc(F)cc3)n2)cc1OC`, the EC50 was > 10 µM (inactive).
Next, `Cc1cc2c(c(=O)n1CCc1ccccc1)C(c1ccco1)C(C#N)=C(N)O2` (configuration not stated): > 10 µM (inactive); `CC(C)CN=C(NS(=O)(=O)c1ccccc1)C(Cl)(Cl)Cl`: 3.99 µM; `CCOC(=O)c1ccc2c(c1)n(CCO)c(C)[n+]2CC`: > 10 µM (inactive).
In the case of `C=CCn1c(C)cc(C(=O)COc2ncnc3sccc23)c1C` it was 9.94 µM.
Next, `O=c1[nH]c2ccccc2nc1Cc1ccccc1`: > 10 µM (inactive).
In the case of `COC(=O)C1=C(N)OC2=C(C(=O)CC(C)(C)C2)C1c1cccs1` (configuration not stated), the EC50 was 8.93 µM.
Next, `CCOC(=O)c1c(C)oc2c1c(C(c1cccnc1)N1CCOCC1)c(O)c1ccccc12` (configuration not stated): > 10 µM (inactive); `C/C=C/Cn1c(N2CCCCCC2)nc2c1c(=O)[nH]c(=O)n2C`: > 10 µM (inactive).
In the case of `CC(C)c1ccc(C2=C(O)c3ccccc3C(=O)C2=O)cc1` it was > 10 µM (inactive).
With `COc1ccccc1C(=O)Oc1ccc2c(c1)O/C(=C\c1ccncc1)C2=O`, the EC50 is > 10 µM (inactive).
In the case of `CCCCOC(=O)n1c(=O)oc2cc(S(=O)(=O)N3CCCCC3)ccc21` it was > 10 µM (inactive).
Next, `O=C1c2ccccc2C(=O)N1c1ncc(Cc2ccc(Cl)cc2)s1`: > 10 µM (inactive); `CCCCC(=Nc1ccc(N)cc1)C1=C(O)C(C(=O)OC)C(C)(C)CC1=O` (configuration not stated): 5.51 µM.
Next, `CCc1ccc2c(c1)CCCN2C(=O)c1ccccc1C(=O)O`: 9.34 µM; `CC(=O)Oc1oc(-c2ccccc2)nc1C=Nc1ccccc1`: 5.95 µM.
As for `O=C(CCN1CCCCCC1)Nc1ccc(F)cc1`, the EC50 was > 10 µM (inactive).
In the case of `O=C(Nc1ccc(S(=O)(=O)N2CCc3ccccc3C2)cc1)c1ccccc1` it was > 10 µM (inactive); in that of `O=C1C(Cl)=C(Nc2ccccc2O)C(=O)N1CCc1ccccc1`, > 10 µM (inactive); in that of `Cn1c(=O)c(=O)n(C)c2cc(S(=O)(=O)N3CCN(Cc4ccccc4)CC3)ccc21`, > 10 µM (inactive).
Next, `CCCn1[nH]cc(SC)c(=O)c1=O`: 8.67 µM; `CCc1[nH]nc2c1C(c1ccc(Br)s1)C(C#N)=C(N)O2` (configuration not stated): 9.31 µM; `CC(=O)Oc1ccccc1N1C(=O)c2ccc(C(=O)O)cc2C1=O`: > 10 µM (inactive).
Next, `CCOC(=O)CN1C(=O)N[C@H](c2ccc(Br)cc2)C(C(C)=O)=C1C`: > 10 µM (inactive).
`CCCN1C(=O)/C(=C/c2ccncc2)SC1=S`: the EC50 was 6.93 µM.
Next, `Cc1nc2c(=O)n(C)c(=O)n(C)c2nc1Cl`: 1.72 µM; `COc1c(Br)cc(Br)cc1/C=N/n1c(C)nnc1C`: > 10 µM (inactive); `CCOC(=O)C1C(c2cccs2)NC(=O)N(C)C1(O)C(F)(F)F` (configuration not stated): > 10 µM (inactive).
In the case of `CCOc1ccc(NCc2nc3ccccc3n2CCOc2ccccc2)cc1` it was 3.28 µM.
Regarding `CCCCC(CC)Cn1c2nc3ccccc3nc2c2c(=N)oc(C)nc21` (configuration not stated), the EC50 was > 10 µM (inactive).
Next, `CC(=O)c1c(C)[nH]c(C(=O)OC2CCCCC2=O)c1C` (configuration not stated): > 10 µM (inactive); `O=C(NCc1ccco1)c1c(O)c2cccc3c2n(c1=O)CCC3`: 5.98 µM; `O=Cc1ccccc1OS(=O)(=O)c1ccccc1`: 9.56 µM.
In the case of `c1ccc(-c2c(-c3ccccc3)n(Cc3ccco3)c3ncnc(NCCCn4ccnc4)c23)cc1` it was 1.98 µM.
Next, `CCn1c(=O)c2c(O)cc(=O)oc2c2ccccc21`: less than 0.078 µM; `c1cncc(-c2nn[nH]n2)c1`: > 10 µM (inactive).
Regarding `CCCCCCC1C(C#N)=C(N)OC2=C1C(=O)CC(C)(C)C2` (configuration not stated), the EC50 was > 10 µM (inactive).
In the case of `CCC(=NCCc1c(C)[nH]c2ccc(C)cc12)C1=C(O)CC(c2ccccc2)CC1=O` (configuration not stated) it was 5.08 µM; in that of `Cc1cc(N2C(=O)CC(Cc3ccccc3)C2=O)no1` (configuration not stated), > 10 µM (inactive).
For the compound `CC(=O)Oc1c(C(=O)c2nnc(C)o2)c(=O)n(C)c2ccccc12`, the EC50 was > 10 µM (inactive).
Next, `CC(C)(C)C(=O)Cn1c(=N)n(Cc2ccccc2)c2ccccc21`: 9.33 µM.
